Source: PubChem
Rows were chosen to be rich in hits. Some 9.3% of all compounds tested hit in one or more screens of this group.
D1 allo mod = D1 CRE-luciferase signal change, two-sided – cell-based, HEK293 D1, dopamine EC30, D1 allosteric modulator project, primary screen. B-score at 10 µM. 58,000 compounds, 5.9% hits. dopamine EC30 potentiation; actives deviate in either direction;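 active means luminescence count or its row- and column-corrected plate score outside the 99.7% band of the plate's sample wells, on either side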
Ecoli WT expand = growth inhibitors of wild-type E. coli, primary screen, strain BW25113, expanded library, OD600; OD600 absorbance; growth inhibition, % at 100 µM; 98,000 compounds, 0.15% hits;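 active means growth inhibition above about 50% at one test dose, limit read from the data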;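 further: growth measured after 20 h incubation at 37 °C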
PostGolgi yeast = phenotypic screen on post-Golgi transport, primary screen. 98,000 compounds, 0.9% hits. AID 739, 2007. inhibition, % at 10 µM. post-Golgi transport phenotypic cell assay;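 further: yeast cells grown in 1536-well plates; yeast grown about 18 h at 30C before absorbance read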
DAT uptake mod = changed hDAT dopamine uptake under cocaine IC80, either direction, primary screen, cocaine antagonist project, cell-based, LLC-PK1 hDAT, [14C]-dopamine uptake, MLSMR | Sodium-dependent dopamine transporter (Homo sapiens), Q01959 | LLC-PK1 hDAT cells, [14C]-dopamine uptake with cocaine IC80; actives deviate in either direction | B-score at 10 µM | 110,000 compounds, 1.3% hits;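 active means Z score or B-score, a plate-position-corrected score, falls beyond the plate's 99.7% confidence bounds, in either direction; inactive means both scores lie inside the 99.7% bounds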;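 further: scored against the spread of the other compound wells on the same plate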
Target sequence (Q01959 whole entry, looked up): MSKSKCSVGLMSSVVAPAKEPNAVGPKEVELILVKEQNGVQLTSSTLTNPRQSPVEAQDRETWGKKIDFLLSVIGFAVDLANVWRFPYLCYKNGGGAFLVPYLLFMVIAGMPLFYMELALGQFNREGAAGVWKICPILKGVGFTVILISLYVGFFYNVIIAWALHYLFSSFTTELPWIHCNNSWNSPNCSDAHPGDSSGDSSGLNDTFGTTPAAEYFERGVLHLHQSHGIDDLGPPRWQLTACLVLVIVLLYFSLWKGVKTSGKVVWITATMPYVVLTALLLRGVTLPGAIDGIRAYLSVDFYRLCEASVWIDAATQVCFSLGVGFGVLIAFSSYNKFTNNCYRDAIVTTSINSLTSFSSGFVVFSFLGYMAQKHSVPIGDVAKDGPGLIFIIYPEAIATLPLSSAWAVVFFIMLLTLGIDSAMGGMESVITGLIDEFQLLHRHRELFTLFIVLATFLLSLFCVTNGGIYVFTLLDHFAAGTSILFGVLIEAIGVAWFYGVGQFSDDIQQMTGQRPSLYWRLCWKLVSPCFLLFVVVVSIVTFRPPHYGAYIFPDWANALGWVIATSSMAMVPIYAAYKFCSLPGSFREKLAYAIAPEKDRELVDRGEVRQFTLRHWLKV
tolC growth inh = growth inhibitors of E. coli tolC mutant, primary screen, strain BW25113 ΔtolC::kan, 384-well; 65,000 compounds, 2.2% hits; growth inhibition, % at 10 µM (by protocol); OD615;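 active means growth inhibition at or above a cutoff equal to the mean over every tested compound plus 3 SD, cut at about 60% in these data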;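 further: growth measured after 20 h incubation at 37 °C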
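Material: E. coli BW25113 ΔtolC::kan, tolC deletion mutant strain. Measure: percent growth inhibition. Schedule: 37 °C, 20 h exposure. Doses: single-point testing at 10 µM. Signal: A615 absorbance measurement. Buffer or medium: kanamycin-containing LB broth (50 µg/mL).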
PostGolgi ctrl = growth inhibition of yeast control strain, primary screen, counter-screen for post-Golgi transport modulator project | efflux-deficient yeast background strain, growth absorbance A615, 16 h | inhibition, % at 10 µM | AID 738, 2007 | 98,000 compounds, 5% hits
Starred values were filed as active, the others as inactive; nt = no result shown. Unless noted, no stated cut-off is given here; in the data, active means inhibition above about 30%; inactive means the rest.

SMILES	D1 allo mod	Ecoli WT expand	PostGolgi yeast	DAT uptake mod	tolC growth inh	PostGolgi ctrl
CCSCc1nnc(SCC(=O)Nc2cccc(SC)c2)n1C	nt	8	-6	-0.0056	-6	-12
COc1cc2c(cc1OC)CN(C(=O)CCCOc1ccc(Cl)cc1Cl)CC2	nt	-25	-1	1.4	nt	38*
Cc1[nH]c2c(C)cccc2c1CCNC(=O)c1ccc2c(c1[N+](=O)[O-])C(=O)c1ccccc1C2=O	nt	-8	11	0.18	nt	40*
Cc1ccc(C(c2nnnn2CC2CCCO2)N2CCN(c3cccc(C)c3C)CC2)cc1 (stereo not drawn)	-0.89	-13	0	-0.68	8	27
O=c1c2ccccc2nnn1CSc1nnc(COc2ccc(Cl)cc2)n1Cc1ccco1	0.28	-2	103*	-1.3	8	82*
CC1CCCCN1S(=O)(=O)c1ccc(NC(=O)c2cccs2)cc1 (stereo not drawn)	-0.042	-3	-12	1.3	53	33*
COc1ccccc1NC(=O)CSc1nc(O)cc(=O)n1-c1ccccc1OC	0.088	-11	-3	-0.041	2	35*
COC(=O)C1=CN(CC2CCCO2)C=C(C(=O)OC)C1c1cc(OC)c(OC)c(OC)c1 (stereo not drawn)	nt	-2	-8	0.19	-12	17
O=C(COc1ccc(Cl)cc1Cl)NCCSc1ccc(Cl)cc1	nt	-7	-1	0.2	nt	43*
O=C(CC1SC2=NCCN2C1=O)Nc1ccccc1 (stereo not drawn)	-1.3	4	2	0.044	7	2
CCC(Sc1nc(N)cc(N)n1)C(=O)O (stereo not drawn)	nt	-3	-5	-0.0054	nt	5
COc1ccc(Nc2ccnc3ccccc23)cc1	-3.7*	34	-45	1.5	17	2
Nc1nnnn1/N=C/c1cccc(OCc2ccccc2Cl)c1	nt	nt	nt	-1.3	nt	nt
Cc1ccc2c(c1)n([O-])c1c([n+]2=O)CCCC1	nt	2	0	-0.85	nt	5
O=C(COc1cccc(Oc2ccccc2)c1)Nc1ncccn1	-0.0076	0	-2	0.23	11	-4
COc1ccccc1N1CCN(C/C(C)=C/c2ccccc2)CC1	-3.6*	12	4	0.99	0	1
Cc1csc(SCC(=O)Nc2nc3ccccc3s2)n1	1.3	24	-10	0.72	26	12
O=C(CNC(=O)c1cccs1)NCCN1CCN(c2ccccc2F)CC1	-3.6*	2	1	-0.7	-17	17
COc1ccc(S(=O)(=O)N(C)C2CCN(C)CC2)cc1	0.78	0	-2	-2.2	-12	15
O=C(Cc1ccccc1)Nc1c2c(nn1-c1cccc(Cl)c1)CS(=O)(=O)C2	0.37	-4	3	0.066	2	17
Fc1cccc2sc(Nc3nnc(-c4ccco4)o3)nc12	-2.7*	-6	5	-0.0094	99*	24
Cc1nnc(NC(=O)C2COc3ccccc3O2)s1 (stereo not drawn)	-0.5	-8	4	0.18	4	16
CC(=O)c1sc(NC(=O)C2(F)C(F)(F)C(F)(F)C(F)(F)C(F)(F)C2(F)F)nc1C	-2.1*	8	-1	-2.2	100*	22
CC(C)(C)n1nnnc1C(c1cccnc1)N1CCN(c2ccccc2)CC1 (stereo not drawn)	nt	0	92*	1.1	nt	76*
CCC(=O)c1ccc(OCC(O)CN(CCc2ccccc2)Cc2ccccc2)cc1 (stereo not drawn)	nt	-11	6	1.6	nt	52*
SMILES	D1 allo mod	Ecoli WT expand	PostGolgi yeast	DAT uptake mod	tolC growth inh	PostGolgi ctrl
Cc1ccccc1CS(=O)(=O)c1nnc([C@H](Cc2ccccc2)NC(=O)OC(C)(C)C)o1	nt	9	37*	-0.13	nt	51*
CCC(C)C(NC(=O)C1CCC(C)CC1)C(=O)NC1CCN(Cc2ccccc2)CC1 (stereo not drawn)	nt	nt	nt	-0.59	nt	nt
Cc1nc(-c2ccccc2)sc1C(=O)CSc1ccccc1	nt	-6	-9	1.5	nt	30*
O=C(NCc1ccco1)c1ccc(CN2CCOCC2)cc1	0.15	-5	-10	-0.29	-9	3
Brc1cccc(-c2cnc3n2CCCCC3)c1	-3.3*	24	-1	-1.3	6	24
CCOc1ccc(N(CC(=O)Nc2ccc(C)cc2)S(=O)(=O)c2c(C)noc2C)cc1	-0.53	-7	-4	-0.35	-14	12
Cc1ccc2c(c1)cc(CN(Cc1cccs1)C(=O)c1ccco1)c1nnnn12	nt	-7	6	0.56	13	42*
O=c1oc2cc(Cl)ccc2n1CSc1nc2ccccc2s1	nt	-20	8	0.025	nt	32*
Brc1ccc(CSc2nnc(-c3cnccn3)n2Cc2ccco2)cc1	0.4	-6	7	nt	64*	38*
COC(=O)CSc1nc2ccc(NC(=O)CSc3nnnn3Cc3ccccc3)cc2s1	0.22	-9	10	5.8e-05	7	36*
CCOc1ccc(Cl)cc1CSc1n[nH]c(CC)n1	1.6	10	-9	-1.3	-2	34*
O=c1cc(C(F)(F)F)nc(-n2[nH]c3c(c2=O)CCCC3)[nH]1	nt	-9	-21	-0.76	nt	10
C=CCn1c(=O)c2ccccc2n2c(SCc3nc4ccccc4s3)nnc12	nt	-6	-15	3.6*	nt	-2
CN(C)Cc1nc2c(c(=O)[nH]1)C1(CCCCC1)Cc1ccccc1-2	0.3	3	7	0.093	62*	-1
CN(C)S(=O)(=O)c1cccc(CSc2cccc[n+]2[O-])c1	-0.63	-4	-11	-1.2	-3	1
Cn1c(CSc2nc3ccccc3s2)nnc1SCC(=O)NCc1cccnc1	nt	nt	nt	-0.064	nt	nt
O=C(Nc1nc(-c2cccs2)cs1)c1cccc(S(=O)(=O)N2CCCCC2)c1	-1.4	-9	5	-1.2	28	11
CCOC(=O)C1=C(C)N(CCCC(=O)O)C(=O)NC1c1ccc(C(F)(F)F)cc1 (stereo not drawn)	nt	nt	nt	-0.63	nt	nt
CCCCOC(=O)Nc1cccc(Cl)c1C	nt	9	11	0.099	nt	8
CCCCOC(=O)CSc1nnc(-c2ccc(Cl)cc2Cl)o1	-0.27	11	-1	-0.01	73*	16
O=C(CN1CCN(c2ncccn2)CC1)NCc1ccccc1	nt	0	27	0.49	nt	-5
COc1ccc(N2CCN(C(=O)CNC(=O)Cn3c(C)cc4ccccc4c3=O)CC2)cc1	-0.3	-1	0	0.0036	2	1
Cc1cc(C)cc(Nc2cc(=O)n(C3CCCCC3)c(=O)[nH]2)c1	0.6	-14	4	-2.3	83*	2
